Source: ChEMBL document CHEMBL1157762, “Sequence inversion and phenylalanine surrogates at the beta-turn enhance the antibiotic activity of gramicidin S” (J Med Chem, 2010)
Converted amounts (≈) assume the structure as drawn. Where a SMILES comes first, the peptide text is derived from it.

Columns and labels:
Listeria monocytogenes = assay: Antibacterial activity against Listeria monocytogenes CECT 4032 after 24 hrs by turbidimetry; type: functional; conditions: CECT 4032, 24 h
How it was run: (§1)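 Frozen stocks thawed and grown two days in cation-adjusted Mueller-Hinton II broth at 37 °C. Exponential-phase cells washed twice in PBS pH 7.0 and resuspended in the same broth at 5 × 10^5 CFU/mL. Incubated 24 h at 37 °C with peptide, growth read by turbidity at 600 nm. Two experiments, triplicate samples. MIC50 taken as lowest concentration giving 50% growth inhibition versus untreated control.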

[1] = Therapeutic index, ratio of HC50 for sheep erythrocytes to MIC50 for polymyxin E-resistant Acinetobacter baumannii ATCC 19606
Staphylococcus aureus = assay: Antibacterial activity against Staphylococcus aureus CECT 240 after 24 hrs by turbidimetry; type: functional; conditions: CECT 240, 24 h; how it was run: as §1

Row | MIC50 (Staphylococcus aureus) [µM] | SMILES | MIC50 (Listeria monocytogenes) [µM] | selectivity ratio [1]
1 | – | CC(C)C[C@@H]1NC(=O)[C@H](CCCN)NC(=O)[C@H](C(C)C)NC(=O)[C@H](C2c3ccccc3-c3ccccc32)NC(=O)[C@H]2CCCN2C(=O)[C@H](CC(C)C)NC(=O)[C@H](CCCN)NC(=O)[C@H](C(C)C)NC(=O)[C@H](C2c3ccccc3-c3ccccc32)NC(=O)[C@H]2CCCN2C1=O (HELM PEPTIDE1{L.[dP].[O=C([C@@H](N[*:1])C1c2ccccc2-c2ccccc21)[*:2]].V.[Orn].L.[dP].[O=C([C@@H](N[*:1])C1c2ccccc2-c2ccccc21)[*:2]].V.[Orn]}$PEPTIDE1,PEPTIDE1,1:R1-10:R2$$$V2.0) | 2.2 (≈ 2.84 µg/mL) | 0.1
2 | 2.4 (≈ 2.8 µg/mL) | CC(C)C[C@@H]1NC(=O)[C@H](CCCN)NC(=O)[C@H](C(C)C)NC(=O)[C@@H]2Cc3ccccc3CN2C(=O)[C@H]2CCCN2C(=O)[C@H](CC(C)C)NC(=O)[C@H](CCCN)NC(=O)[C@H](C(C)C)NC(=O)[C@@H]2Cc3ccccc3CN2C(=O)[C@H]2CCCN2C1=O (HELM PEPTIDE1{L.[dP].[Tic].V.[Orn].L.[dP].[Tic].V.[Orn]}$PEPTIDE1,PEPTIDE1,1:R1-10:R2$$$V2.0) | – | –
